Laboratory results: ChEMBL document CHEMBL4316593 (Eur J Med Chem, 2019)
Active and inactive are the calls of the source. No cut-off for these calls is given here.

Experiments:
U-87 MG [1] = test: Induction of apoptosis in human U87 cells assessed as change in ACTG1 gene expression at cytotoxic IC50 measured after 48 hrs […] relative to control; assay type: functional, U-87MG ATCC
In short: (§1)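 U87 cells grown in MEM with 10% FBS at 37°C, 5% CO2. Cells exposed to IC50 of test compound for 48 hrs, alongside untreated and cisplatin controls, each condition in triplicate. RNA isolated and profiled; differential expression called with DESeq2 (q-value < 0.05, fold change > 1.5), fold change versus untreated.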

U-87 MG [2] = test: Induction of apoptosis in human U87 cells assessed as change in CTSV gene expression at cytotoxic IC50 measured after 48 hrs […] relative to control; assay type: functional, U-87MG ATCC; in short: as §1
[3] = Inhibition of RTK/PI3K/AKT/mTOR signaling in human U87 cells assessed as up regulation of NARS gene expression at cytotoxic IC50 measured after 48 hrs relative to control; assay type: cell-based; conditions: U-87MG ATCC
In short: (§2)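 Cells were exposed for 48hrs at 37°C in humidified 5% CO₂ to the compound at its previously determined IC₅₀, with Cisplatin at its IC₅₀ and an untreated negative control alongside. Each condition was run in triplicate. RNA was isolated from all samples by the same protocol. Genes were called differentially expressed by DESeq2 at q-value < 0.05 and fold change > 1.5.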

[4] = Inhibition of RTK/PI3K/AKT/mTOR signaling in human U87 cells assessed as up regulation of GGA2 gene expression at cytotoxic IC50 measured after 48 hrs relative to control; assay type: cell-based; conditions: U-87MG ATCC; in short: as §2
[5] = Inhibition of RTK/PI3K/AKT/mTOR signaling in human U87 cells assessed as down regulation of WDR62 gene expression at cytotoxic IC50 measured after 48 hrs relative to control; assay type: cell-based; conditions: U-87MG ATCC; in short: as §2
[6] = Inhibition of RTK/PI3K/AKT/mTOR signaling in human U87 cells assessed as up regulation of T-cell lymphoma invasion and metastasis 1 gene expression at cytotoxic IC50 measured after 48 hrs relative to control; assay type: cell-based
[7] = Inhibition of RTK/PI3K/AKT/mTOR signaling in human U87 cells assessed as up regulation of EPS8 like 2 gene expression at cytotoxic IC50 measured after 48 hrs relative to control; assay type: cell-based; conditions: U-87MG ATCC; in short: as §2
U-87 MG [8] = test: Cell cycle arrest in human U87 cells assessed as change in GADD45B gene expression at cytotoxic IC50 measured after 48 hrs […] relative to control; assay type: functional, U-87MG ATCC
In short: (§3)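 U87 expression profiling. Cells incubated 48hrs at 37°C, 5% CO₂ with the IC₅₀ concentration, alongside a cisplatin and an untreated control, in triplicate. RNA was isolated by one common protocol and profiled. DEGs were called with DESeq2 (q < 0.05, fold change > 1.5) and expressed as fold change versus untreated.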

[9] = Inhibition of RTK/PI3K/AKT/mTOR signaling in human U87 cells assessed as down regulation of ERCC3 gene expression at cytotoxic IC50 measured after 48 hrs relative to control; assay type: cell-based; conditions: U-87MG ATCC; in short: as §1
U-87 MG [10] = test: Cytotoxicity against human U87 cells assessed as reduction in cell proliferation at 100 uM measured after 48 hrs by trypan blue dye-based cell counting analysis; assay type: functional; conditions: U-87MG ATCC
In short: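 Trypan blue viability assay. U87 (MEM, 10% FBS) or LN229 (DMEM, 5% FBS) cells were treated for 48hrs. Screening used 100 μM; the dose-response used 100, 75, 50, 25 and 10 μM. Cells were pelleted at 1200 rpm and live/dead cells counted by automated counter. Mortality % was taken relative to the DMSO control, and IC₅₀ derived from the dose-response curve. Cisplatin served as positive control.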

[11] = Inhibition of RTK/PI3K/AKT/mTOR signaling in human U87 cells assessed as up regulation of retinoic acid receptor alpha gene expression at cytotoxic IC50 measured after 48 hrs relative to control; assay type: cell-based; conditions: U-87MG ATCC
[12] = Inhibition of RTK/PI3K/AKT/mTOR signaling in human U87 cells assessed as down regulation of CDK5RAP2 gene expression at cytotoxic IC50 measured after 48 hrs relative to control; assay type: cell-based; conditions: U-87MG ATCC; in short: as §1
[13] = Inhibition of RTK/PI3K/AKT/mTOR signaling in human U87 cells assessed as up regulation of TOX2 gene expression at cytotoxic IC50 measured after 48 hrs relative to control; assay type: cell-based; conditions: U-87MG ATCC
[14] = Inhibition of RTK/PI3K/AKT/mTOR signaling in human U87 cells assessed as down regulation of KIF1BP gene expression at cytotoxic IC50 measured after 48 hrs relative to control; assay type: cell-based; conditions: U-87MG ATCC; in short: as §1
U-87 MG [15] = test: Cell cycle arrest in human U87 cells assessed as change in SFN gene expression at cytotoxic IC50 measured after 48 hrs […] relative to control; assay type: functional, U-87MG ATCC; in short: as §3
[16] = Inhibition of RTK/PI3K/AKT/mTOR signaling in human U87 cells assessed as down regulation of TEX14 gene expression at cytotoxic IC50 measured after 48 hrs relative to control; assay type: cell-based; conditions: U-87MG ATCC; in short: as §2
U-87 MG [17] = test: Cell cycle arrest in human U87 cells assessed as accumulation at S-phase at cytotoxic IC50 measured after 48 hrs by propidium iodide staining based fluorescence cell imaging analysis (reference value: 19.2%); assay type: functional, U-87MG ATCC
In short: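 Cell cycle by PI staining. Cells seeded at 1×10^6 and grown overnight at 37°C, 5% CO₂, then exposed for 48hrs at their IC₅₀ concentration, with DMSO and cisplatin controls. Cells were trypsinized, washed in cold PBS and fixed in 70% ethanol at 4°C for 30 min. They were stained with PI in Triton X-100/RNase for 15 min at 37°C and imaged by fluorescence microscopy. Reported as mean ± S.E.M of triplicates.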

U-87 MG [18] = test: Cell cycle arrest in human U87 cells assessed as change in MCM3 gene expression at cytotoxic IC50 measured after 48 hrs […] relative to control; assay type: functional, U-87MG ATCC; in short: as §3
U-87 MG [19] = test: Induction of DNA damage in human U87 cells assessed as change in PCNA gene expression at cytotoxic IC50 measured after 48 hrs […] relative to control; assay type: functional, U-87MG ATCC; in short: as §3
U-87 MG [20] = test: Cell cycle arrest in human U87 cells assessed as change in MDM2 gene expression at cytotoxic IC50 measured after 48 hrs […] relative to control; assay type: functional, U-87MG ATCC; in short: as §3
[21] = Inhibition of RTK/PI3K/AKT/mTOR signaling in human U87 cells assessed as down regulation of CCDC186 gene expression at cytotoxic IC50 measured after 48 hrs relative to control; assay type: cell-based; conditions: U-87MG ATCC; in short: as §1
U-87 MG [22] = test: Induction of DNA damage in human U87 cells assessed as change in GADD45A gene expression at cytotoxic IC50 measured after 48 hrs […] relative to control; assay type: functional, U-87MG ATCC; in short: as §3
[23] = Inhibition of RTK/PI3K/AKT/mTOR signaling in human U87 cells assessed as down regulation of ZYG11B gene expression at cytotoxic IC50 measured after 48 hrs relative to control; assay type: cell-based; conditions: U-87MG ATCC; in short: as §2
[24] = Inhibition of RTK/PI3K/AKT/mTOR signaling in human U87 cells assessed as up regulation of TTYH3 gene expression at cytotoxic IC50 measured after 48 hrs relative to control; assay type: cell-based; conditions: U-87MG ATCC
U-87 MG [25] = test: Cytotoxicity against human U87 cells assessed as reduction in cell proliferation up to 200 uM by trypan blue dye-based cell counting analysis; assay type: functional; conditions: U-87MG ATCC, TDE = time-dependent effect
In short: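 U87 cells grown 24hrs, then treated for 5hrs with 0-200 μM. Viability by trypan blue exclusion; mean ± S.E.M, n = 4 per group, one-way ANOVA.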

CC(=O)C(=NNc1ccccc1C#N)C(C)=O
log2FC (U-87 MG [1]): -1.416 | log2FC (U-87 MG [2]): 1.986 | log2FC [3]: 0.53 | log2FC [4]: 0.505 | log2FC [5]: -1.86 | log2FC [6]: 0.812 | log2FC [7]: 0.818 | fold change (FC) (U-87 MG [8]): -2.899 | log2FC [9]: -0.491 | Activity (U-87 MG [10]): Active | log2FC [11]: 1.04 | log2FC [12]: -0.519 | log2FC [13]: 1.66 | log2FC [14]: -0.96 | fold change (FC) (U-87 MG [15]): 1.949 | log2FC [16]: -3.88 | Activity (U-87 MG [17]): 2.8% | fold change (FC) (U-87 MG [18]): 1.427 | fold change (FC) (U-87 MG [19]): 1.668 | fold change (FC) (U-87 MG [20]): 1.471 | log2FC [21]: -0.865 | fold change (FC) (U-87 MG [22]): -0.9679 | log2FC [23]: -0.823 | log2FC [24]: 0.524 | Activity (U-87 MG [25]): Tde
